{"source": "paper PMC9060905", "about": "(RSC Advances, 2019)", "key": {"[1]": {"system": "ACE", "details": "cited from earlier work"}, "[2]": {"molecular_target": "T1, ACE (from rabbit lung) (Oryctolagus cuniculus, UniProt P12822)", "T1 sequence (P12822 34-1310)": "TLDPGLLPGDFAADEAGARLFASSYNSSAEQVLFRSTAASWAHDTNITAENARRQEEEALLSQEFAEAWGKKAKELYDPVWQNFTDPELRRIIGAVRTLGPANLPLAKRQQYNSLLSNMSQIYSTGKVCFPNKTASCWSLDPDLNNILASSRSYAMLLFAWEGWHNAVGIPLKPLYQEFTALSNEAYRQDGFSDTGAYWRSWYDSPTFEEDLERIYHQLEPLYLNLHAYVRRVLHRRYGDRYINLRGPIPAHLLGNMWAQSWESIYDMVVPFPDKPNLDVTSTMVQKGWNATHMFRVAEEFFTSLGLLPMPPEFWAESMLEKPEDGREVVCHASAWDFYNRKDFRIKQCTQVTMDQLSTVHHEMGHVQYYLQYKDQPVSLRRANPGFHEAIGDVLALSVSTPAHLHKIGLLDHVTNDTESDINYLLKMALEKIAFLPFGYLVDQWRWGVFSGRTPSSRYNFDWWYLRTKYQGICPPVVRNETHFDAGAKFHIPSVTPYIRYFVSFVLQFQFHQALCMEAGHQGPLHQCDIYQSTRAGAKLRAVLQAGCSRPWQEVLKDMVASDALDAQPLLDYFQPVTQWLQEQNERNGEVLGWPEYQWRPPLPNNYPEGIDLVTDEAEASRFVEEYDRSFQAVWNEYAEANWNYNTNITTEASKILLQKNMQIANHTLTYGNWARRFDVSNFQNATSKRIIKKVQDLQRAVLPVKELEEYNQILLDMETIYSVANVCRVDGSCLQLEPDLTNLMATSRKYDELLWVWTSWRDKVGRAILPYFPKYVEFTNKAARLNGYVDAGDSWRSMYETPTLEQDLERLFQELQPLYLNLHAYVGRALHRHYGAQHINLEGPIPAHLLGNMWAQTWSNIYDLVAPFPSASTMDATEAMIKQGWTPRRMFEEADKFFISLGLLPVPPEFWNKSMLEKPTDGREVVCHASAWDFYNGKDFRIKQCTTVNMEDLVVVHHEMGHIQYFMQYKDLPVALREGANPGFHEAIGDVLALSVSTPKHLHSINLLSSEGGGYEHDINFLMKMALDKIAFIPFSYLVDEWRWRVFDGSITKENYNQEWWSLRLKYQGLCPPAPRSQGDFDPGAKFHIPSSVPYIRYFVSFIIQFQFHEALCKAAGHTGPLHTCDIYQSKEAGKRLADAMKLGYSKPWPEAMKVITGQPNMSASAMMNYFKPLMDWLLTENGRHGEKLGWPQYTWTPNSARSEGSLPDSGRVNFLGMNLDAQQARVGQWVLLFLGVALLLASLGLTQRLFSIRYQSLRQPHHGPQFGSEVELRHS", "test": "ACE-inhibitory activity", "assay_type": "biochemical", "in_short": "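Rabbit-lung ACE with HHL substrate. Hippuric acid is extracted into ethyl acetate (vortex 5 s, 14100g for 5 min). The upper organic phase is dried in a vacuum oven at 80 °C for 1 h, redissolved in distilled water, and read at 228 nm. Experiments repeated at least three times; mean values used.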"}, "[3]": {"details": "cited from earlier work"}, "[4]": {"system": "ET-1 in vascular endothelial cells", "details": "cited from earlier work"}}, "note": "Where two headings read alike, the source gives them in different places. Ends that are not written are not given here."}
{"substance": "EVSQGRP", "values": [{"measurement": "ACE inhibition pattern", "setting": "[1]", "value": "mixed-mode inhibition patterns"}]}
{"substance": "KAQYPYV [KAQYPYV, Lys-Ala-Gln-Tyr-Pro-Tyr-Val]", "values": [{"measurement": "IC50", "setting": "[2]", "value": 37.1, "unit": "µM"}]}
{"substance": "Leu-Ala-Arg-Leu", "values": [{"measurement": "Fe2+ chelating ability", "setting": "[3]; at 0.1 mg mL^-1, tilapia gelatin peptide", "value": 46.53, "unit": "%"}]}
{"substance": "SAAVGSP", "values": [{"measurement": "ACE inhibition pattern", "setting": "[1]", "value": "mixed-mode inhibition patterns"}]}
{"substance": "Val-Ile-Glu-Pro-Arg", "values": [{"measurement": "Effect on ET-1 expression in vascular endothelial cells", "setting": "[4]", "value": "inhibiting the expression of ET-1"}]}
{"substance": "Val-Phe-Tyr", "values": [{"measurement": "Effect on ET-1 expression in vascular endothelial cells", "setting": "[4]", "value": "inhibiting the expression of ET-1"}]}
{"substance": "Val-Val-Leu-Tyr-Lys [VVLYK]", "values": [{"measurement": "Effect on ET-1 expression in vascular endothelial cells", "setting": "[4]", "value": "inhibiting the expression of ET-1"}, {"measurement": "ACE inhibition pattern", "setting": "[1]", "value": "mixed-mode inhibition patterns"}]}
{"substance": "YYIVS", "values": [{"measurement": "Fe2+ chelating ability", "setting": "[3]; at 3 mg mL^-1, sweet potato protein peptide", "value": 59.74, "unit": "%"}]}
